According to ChEMBL document CHEMBL2321723, “Synthesis and mechanistic studies of novel spin-labeled combretastatin derivatives as potential antineoplastic agents” (Bioorg Med Chem, 2013):
Calls of active or inactive are those of the source. No cut-off for these calls is given here.

Assays:
K562 = assay: Cytotoxicity against human K562 cells after 24 hrs by MTT assay; format: functional, cell-based
Method in brief: (§1)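 MTT assay in RPMI 1640 with 10% fetal calf serum, 2 mM L-glutamine and […]. Log-phase cells seeded, attached 24 h at 37 °C and 5% CO₂, then treated at 0–100 μM. Compounds dissolved in DMSO (1 mg/mL stock), DMSO below 0.1% in wells. Five wells per concentration, triplicate experiments. Blank-corrected OD taken as % of untreated growth, IC50 = 50% inhibition.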

[1] = Cytotoxicity against human […] cells after 24 hrs by MTT assay; format: functional, cell-based; method in brief: as §1
HepG2 = assay: Cytotoxicity against human HepG2 cells after 24 hrs by MTT assay; format: functional, cell-based; method in brief: as §1
HeLa [2] = assay: Cytotoxicity against human HeLa cells after 24 hrs by MTT assay; format: functional, cell-based; method in brief: as §1
HeLa [3] = assay: Cell cycle arrest in human HeLa cells assessed as accumulation in G1 phase at 3 uM after 36 hrs by PI-staining based flow cytometric analysis (reference value: 47.36%); format: functional
Method in brief: (§2)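 HeLa cells (1 × 10⁵) exposed 36 h to 0, 0.375, 1.5 or 3 μM; washed twice in ice-cold PBS, harvested and fixed. Then RNase A (0.1 mg/mL, 37 °C, 30 min) and propidium iodide staining (30 min on ice, dark). Flow cytometry gave sub-G1, G1, S and G2 fractions, compared with untreated cultures.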

HeLa [4] = assay: Induction of apoptosis in human HeLa cells assessed as late apoptotic cells at 0.375 to 3 uM after 24 hrs by FITC/AnnexinV-based flow cytometric analysis (reference value: 0.81%); format: functional
HeLa [5] = assay: Cell cycle arrest in human HeLa cells assessed as accumulation in G1 phase at 1.5 uM after 36 hrs by PI-staining based flow cytometric analysis (reference value: 47.36%); format: functional; method in brief: as §2
HeLa [6] = assay: Induction of apoptosis in human HeLa cells assessed as early apoptotic cells at 0.375 to 3 uM after 24 hrs by FITC/AnnexinV-based flow cytometric analysis (reference value: 0.17%); format: functional
HeLa [7] = assay: Cell cycle arrest in human HeLa cells assessed as accumulation in G1 phase after 36 hrs by PI-staining based flow cytometric analysis; format: functional; method in brief: as §2
Capra hircus [8] = organism: Capra hircus; assay: Inhibition of goat tubulin polymerization at 3 uM after 30 mins by transmission electron microscopic analysis
Method in brief: (§3)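 Microtubule protein from goat brain purified by repeated warm polymerisation and cold depolymerisation cycles with glycerol, ATP and GTP. Tubulin incubated ± compound 30 min at 37 °C in 80 mM PIPES pH 6.9, 1 mM MgCl₂, […], 30% glycerol, 1 mM GTP. Fixed in 0.5% glutaraldehyde, grids stained with uranyl acetate, viewed by TEM at 100 kV.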

HeLa [9] = assay: Cell cycle arrest in human HeLa cells assessed as accumulation in G1 phase at 0.375 uM after 36 hrs by PI-staining based flow cytometric analysis (reference value: 47.36%); format: functional; method in brief: as §2
HeLa [10] = assay: Cell cycle arrest in human HeLa cells assessed as accumulation in subG1 phase at 0.375 uM after 36 hrs by PI-staining based flow cytometric analysis (reference value: 0.2%); format: functional; method in brief: as §2
HeLa [11] = assay: Cell cycle arrest in human HeLa cells assessed as decrease in S phase after 36 hrs by PI-staining based flow cytometric analysis; format: functional; method in brief: as §2
HeLa [12] = assay: Cell cycle arrest in human HeLa cells assessed as accumulation in subG1 phase after 36 hrs by PI-staining based flow cytometric analysis; format: functional; method in brief: as §2
Capra hircus [13] = organism: Capra hircus; assay: Inhibition of goat tubulin polymerization assessed as club shaped cytoskeleton at 3 uM after 30 mins by transmission electron microscopic analysis; method in brief: as §3
HeLa [14] = assay: Induction of apoptosis in human HeLa cells at 0.375 uM after 24 hrs by FITC/AnnexinV-based flow cytometric analysis (reference value: 0.98%); format: functional
HeLa [15] = assay: Cell cycle arrest in human HeLa cells assessed as accumulation in subG1 phase at 1.5 uM after 36 hrs by PI-staining based flow cytometric analysis (reference value: 0.2%); format: functional; method in brief: as §2
HeLa [16] = assay: Cell cycle arrest in human HeLa cells assessed as accumulation in subG1 phase at 3 uM after 36 hrs by PI-staining based flow cytometric analysis (reference value: 0.2%); format: functional; method in brief: as §2
HeLa [17] = assay: Cell cycle arrest in human HeLa cells assessed as decrease in G2 phase after 36 hrs by PI-staining based flow cytometric analysis; format: functional; method in brief: as §2
HeLa [18] = assay: Induction of apoptosis in human HeLa cells at 3 uM after 24 hrs by FITC/AnnexinV-based flow cytometric analysis (reference value: 0.98%); format: functional
HeLa [19] = assay: Induction of apoptosis in human HeLa cells at 1.5 uM after 24 hrs by FITC/AnnexinV-based flow cytometric analysis (reference value: 0.98%); format: functional

Compound	IC50 (K562; k562)	IC50 [1]	IC50 (HepG2; hepg2)	IC50 (HeLa [2]; hela)	other results
COc1ccc(/C=C\c2cc(OC)c(OC)c(OC)c2)cc1NC(=O)C1=CC(C)(C)N([O])C1(C)C	> 100 µM	> 100 µM	38.8 µM	42.3 µM	–
COc1ccc(/C=C\c2cc(OC)c(OC)c(OC)c2)cc1NC(=O)CNC(=O)OC1CC(C)(C)N([O])C(C)(C)C1	1.09 µM	0.39 µM	0.98 µM	0.41 µM	Activity (HeLa [3]): 96.25%; Activity (HeLa [4]): 13.96%; Activity (HeLa [5]): 85.82%; Activity (HeLa [6]): 52.6%; Activity (HeLa [7]): Dose-dependent effect; inhibition (Capra hircus [8]): Active; Activity (HeLa [9]): 32.85%; Activity (HeLa [10]): 1.14%; Activity (HeLa [11]): Dose-dependent effect; Activity (HeLa [12]): Dose-dependent effect; inhibition (Capra hircus [13]): Active; Activity (HeLa [14]): 43.99%; Activity (HeLa [15]): 16.71%; Activity (HeLa [16]): 32.42%; Activity (HeLa [17]): Dose-dependent effect; Activity (HeLa [18]): 66.54%; Activity (HeLa [19]): 55.75%
COc1ccc(/C=C\c2cc(OC)c(OC)c(OC)c2)cc1NC(=O)C1=CC(C)(C)N([O])C(C)(C)C1	15.6 µM	6.21 µM	10.7 µM	8.57 µM	–
COc1ccc(/C=C\c2cc(OC)c(OC)c(OC)c2)cc1NC(=O)[C@H](Cc1c[nH]c2ccccc12)NC(=O)OC1CC(C)(C)N([O])C(C)(C)C1	0.56 µM	3.55 µM	2.27 µM	2.08 µM	–
COc1ccc(/C=C\c2cc(OC)c(OC)c(OC)c2)cc1NC(=O)[C@H](CCSC)NC(=O)OC1CC(C)(C)N([O])C(C)(C)C1	4.15 µM	1.68 µM	2.05 µM	1.16 µM	–
COc1cc([C@@H]2c3cc4c(cc3[C@@H](O[C@@H]3O[C@@H]5CO[C@@H](C)O[C@H]5[C@H](O)[C@H]3O)[C@H]3COC(=O)[C@H]23)OCO4)cc(OC)c1O [ETOPOSIDE]	–	–	–	–	IC50 (K562; Homo sapiens, K562, 24 h): 2.85 µM; IC50 ([1]; Homo sapiens, 24 h): 26.9 µM; IC50 (HepG2; Homo sapiens, HepG2, 24 h): 104 µM; IC50 (HeLa [2]; Homo sapiens, HeLa, 24 h): 17.7 µM
COc1ccc(/C=C\c2cc(OC)c(OC)c(OC)c2)cc1NC(=O)[C@@H]1CCCN1C(=O)OC1CC(C)(C)N([O])C(C)(C)C1	5.53 µM	4.71 µM	4.48 µM	3.39 µM	–
COc1ccc(/C=C\c2cc(OC)c(OC)c(OC)c2)cc1NC(=O)[C@@H](NC(=O)OC1CC(C)(C)N([O])C(C)(C)C1)C(C)C	12 µM	0.43 µM	1.05 µM	0.15 µM	–
COc1ccc(/C=C\c2cc(OC)c(OC)c(OC)c2)cc1NC(=O)C1CC(C)(C)N([O])C(C)(C)C1	16.9 µM	42.5 µM	51.2 µM	59.2 µM	–
COc1ccc(/C=C\c2cc(OC)c(OC)c(OC)c2)cc1N	–	–	–	–	IC50 (K562; Homo sapiens, K562, 24 h): 0.12 µM; IC50 ([1]; Homo sapiens, 24 h): 0.014 µM; IC50 (HepG2; Homo sapiens, HepG2, 24 h): 0.028 µM; IC50 (HeLa [2]; Homo sapiens, HeLa, 24 h): 0.403 µM
COc1ccc(/C=C\c2cc(OC)c(OC)c(OC)c2)cc1NC(=O)[C@H](Cc1ccccc1)NC(=O)OC1CC(C)(C)N([O])C(C)(C)C1	5.8 µM	6.33 µM	0.28 µM	8.37 µM	–
COc1ccc(/C=C\c2cc(OC)c(OC)c(OC)c2)cc1NC(=O)C1CC(C)(C)N([O])C1(C)C (stereo not drawn)	10.4 µM	4.93 µM	25 µM	7.6 µM	–
CC[C@H](C)[C@H](NC(=O)OC1CC(C)(C)N([O])C(C)(C)C1)C(=O)Nc1cc(/C=C\c2cc(OC)c(OC)c(OC)c2)ccc1OC	18.8 µM	3.07 µM	2.19 µM	2.33 µM	–
COc1ccc(/C=C\c2cc(OC)c(OC)c(OC)c2)cc1NC(=O)[C@H](C)NC(=O)OC1CC(C)(C)N([O])C(C)(C)C1	1.56 µM	0.96 µM	0.73 µM	0.39 µM	–
